According to PubChem BioAssay:
Results filed as inconclusive are left out.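 Rule for the calls, unless noted: active = viability increase at or above a cutoff of the median across tested compounds plus 3 SD (cut at about 8.5% in these data, passing the limit was not always enough); inconclusive = some gains above the cutoff, reason not given; inactive = the rest.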

Assays:
[1] = S. cerevisiae growth inhibition in permissive medium (OD615), pilot counter-assay for S. cerevisiae lifespan shortening project, permissive growth control (AID 705;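 active = growth inhibition above 25% in both replicates, a cutoff set 3 SD above the mean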); conditions: OD615, 24 h, at 10 µM, hits give high values
Method in brief: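 Timing: 24 h exposure, 30 °C / Material: Saccharomyces cerevisiae strain carrying genetically modified DeaD replicative-lifespan system / Signal: OD at 615 nm / Compound: 10 µM single dose, 0.25% DMSO / Medium: SC raffinose/galactose permissive medium / Evaluation: reduction in yeast growth (OD615)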

[2] = S. cerevisiae growth inhibition in restrictive medium, OD615, pilot screen, restrictive growth control, yeast lifespan reduction project (AID 706;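 active = growth inhibition above a set limit, 3 SD over mean compound inhibition, in both replicates, cut at about 43% in these data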;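 note: modified DeaD lifespan yeast strain shifted to restrictive glucose medium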); conditions: OD615, 48 h, at 10 µM, hits give high values
Method in brief: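 System: Engineered S. cerevisiae DeaD strain | Detection: OD615 | Buffer or medium: CSMM-D glucose medium | Doses: 10 µM compound, 0.25% DMSO | Timing: 4 h pre-growth plus 48 h compound exposure, 30 °C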

[3] = doxorubicin toxicity protection in MRP-1 cells – H69AR cells, CellTiter-Glo, duplicate, MRP-1 activator project, pilot screen (AID 807); conditions: H69AR viability with doxorubicin, CellTiter-Glo luminescence; at 10 µM; hits give high values;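 note: compound pretreatment 18-22 h then 72 h combined with doxorubicin; 0% = doxorubicin alone and 100% = vehicle without doxorubicin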
[4] = viability of HCT116 without oncogenic beta-catenin – human colon tumor cells, pilot screen (AID 823;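 active = cell viability at or below a set limit in both duplicate runs, the limit being the all-compound median minus 4 SD, cut at about 23% in these data, passing the limit was not always enough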;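 note: 0% = wells killed by 20 µM Hyamine and 100% = untreated DMSO cell wells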); conditions: HCT116 beta-catenin knockout viability, CellTiter-Glo, 60 h; at 10 µM; hits give low values
[5] = viability of PTEN-null HCT116 cells – cell-based, HCT116 clonal line, CellTiter-Glo, pilot screen (AID 824;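 active = viability at or below 27.92% in each of two runs, the all-compound median minus 4 SD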;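 note: 0% = 20 µM Hyamine control and 100% = vehicle cell control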); conditions: HCT116 PTEN-deleted viability, 60 h, at 10 µM, hits give low values
[6] = RAM pathway blockade in budding yeast – dse1pr::URA3 reporter, 5-FOA selection, pilot screen (AID 869;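 active = inhibition over a set limit, the all-compound mean plus 3 SD, in both replicate runs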;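 note: 0% = DMSO wells with no growth and 100% = 10 µM 1-NA-PP1 with full growth; RAM network block rescues cells from 5-FOA so hits raise OD615 growth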); conditions: S. cerevisiae dse1pr::URA3 5-FOA growth, OD615, 2 d; at 10 µM; hits give high values; strain carries analog-sensitive mutant Cbk1 kinase
[7] = RAM signaling pathway blockade in yeast – S. cerevisiae, Pdr1DBD-CYC8 efflux-inhibited sensitized strain, primary screen (AID 1298;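 active = RAM network inhibition above 8.4% in each of two replicates, 3 SD over the compound average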;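 note: 0% = DMSO untreated cells without growth and 100% = 10 µM 1-NA-PP1 full growth; higher means more yeast growth rescued from 5-FOA killing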); conditions: S. cerevisiae cbk1-as DSE1-URA3 strain, 5-FOA growth OD615, 2 d; at 50 µM; hits give high values

O=C1CC(c2nc3ccccc3[nH]2)CN1c1cccc(C(F)(F)F)c1 (stereo not drawn)
inactive: growth inhibition [1] -1.92% | growth inhibition [2] 4.75% | viability increase [3] 6.49% | viability [4] 86% | viability [5] 76.5% | inhibition [6] 1.1% | RAM network inhibition [7] -2.12%

NC(=O)C1CCN(c2ncnc3c2c(-c2ccccc2)cn3-c2ccccc2)CC1
inactive: growth inhibition [1] -2.17% | growth inhibition [2] 8.02% | viability increase [3] -4.62% | viability [4] 81.3% | viability [5] 81.9% | inhibition [6] -0.35% | RAM network inhibition [7] 3.9%

c1nc(N2CCCCC2)c2[nH]cnc2n1
inactive: growth inhibition [1] -2.33% | growth inhibition [2] -9.23% | viability increase [3] -5.39% | viability [4] 113% | viability [5] 102% | inhibition [6] 1.4% | RAM network inhibition [7] 2.24%

Cn1nc(-c2ccc(Cl)cc2)c2cc(C(=O)N3CCN(C(=O)c4ccco4)CC3)sc21
inactive: growth inhibition [1] 5.26% | growth inhibition [2] 15.6% | viability increase [3] -6.46% | viability [4] 66.6% | viability [5] 66.2% | inhibition [6] 0.755% | RAM network inhibition [7] 4.92%

COc1cc(NC(=O)Cc2ccccc2)cc(OC)c1
inactive: growth inhibition [1] -1.66% | growth inhibition [2] -4.67% | viability increase [3] -2.51% | viability [4] 107% | viability [5] 96.7% | inhibition [6] 1.11% | RAM network inhibition [7] 0.25%

CCOC(=O)c1ccc2nc(NC(=O)C(C)C)sc2c1
inactive: growth inhibition [1] -10.9% | growth inhibition [2] -10.6% | viability increase [3] -6.61% | viability [4] 78.6% | viability [5] 80% | inhibition [6] 1.98% | RAM network inhibition [7] 0.06%

O=C(NCc1ccncc1)C(F)(F)C(F)(F)C(=O)NCc1ccncc1
inactive: growth inhibition [1] -0.215% | growth inhibition [2] -3.65% | viability increase [3] -1.87% | viability [4] 93.9% | viability [5] 85.4% | inhibition [6] 1.33% | RAM network inhibition [7] 1.22%

COc1cc(C)c(S(=O)(=O)NCc2ccc3c(c2)OCO3)cc1C
inactive: growth inhibition [1] -2.38% | growth inhibition [2] 3% | viability increase [3] 0.6% | viability [4] 106% | viability [5] 102% | inhibition [6] -0.055% | RAM network inhibition [7] -0.06%

COc1cccc(C2NC(=O)NC(C)=C2C(=O)OCCSC)c1OC (stereo not drawn)
inactive: growth inhibition [1] -3.21% | growth inhibition [2] -16.4% | viability increase [3] -0.87% | viability [4] 93.7% | viability [5] 90.6% | inhibition [6] 1.07% | RAM network inhibition [7] 2.02%

N=c1oc2ccccc2cc1-c1nc2ccccc2c(=O)[nH]1
inactive: growth inhibition [1] 2.5% | growth inhibition [2] 1.96% | viability increase [3] 2.52% | viability [4] 94.3% | viability [5] 96.3% | inhibition [6] 2% | RAM network inhibition [7] 4.24%

Cc1nc2ccccn2c1C(=O)NC1CCCCC1
inactive: growth inhibition [1] 4.45% | growth inhibition [2] 1.56% | viability increase [3] -1.3% | viability [4] 101% | viability [5] 103% | inhibition [6] 1.17% | RAM network inhibition [7] -0.77%

CCOc1ccc(CC(=O)Nc2c(C(N)=O)oc3ccc(Br)cc23)cc1OCC
inactive: growth inhibition [1] -12% | growth inhibition [2] -15.8% | viability increase [3] -5.14% | viability [4] 61% | viability [5] 45% | inhibition [6] 2.49% | RAM network inhibition [7] 0.56%

CCC(C)NC(=O)CS(=O)Cc1nc(-c2ccccc2C)oc1C (stereo not drawn)
inactive: growth inhibition [1] 1.69% | growth inhibition [2] 12.7% | viability increase [3] -2.38% | viability [4] 96.1% | viability [5] 95.2% | inhibition [6] 1.9% | RAM network inhibition [7] 9.39%

Cc1ccc(N2C(=O)C(Cl)=C(NCCO)C2=O)c(C)c1
inactive: growth inhibition [1] -4.71% | growth inhibition [2] -2.88% | viability increase [3] -2.47% | viability [4] 105% | viability [5] 100% | inhibition [6] 2.02% | RAM network inhibition [7] 8.82%

Cc1cc(C)nc(SCC(=O)c2ccc(O)cc2O)n1
inactive: growth inhibition [1] -0.2% | growth inhibition [2] 9.03% | viability increase [3] -3.73% | viability [4] 99.7% | viability [5] 99.4% | inhibition [6] 1.04% | RAM network inhibition [7] -1.2%

COc1ccc(-n2ncc3c(N4CCN(c5cc(C)ccc5C)CC4)ncnc32)cc1
inactive: growth inhibition [1] -8.7% | growth inhibition [2] 4.27% | viability increase [3] -4.46% | viability [4] 61.3% | viability [5] 68% | inhibition [6] 2.01% | RAM network inhibition [7] 3.49%

CC1CCN(C(=O)c2ccc(NC(=O)C3CCCO3)cc2)CC1 (stereo not drawn)
inactive: growth inhibition [1] -31.4% | growth inhibition [2] -18.3% | viability increase [3] -0.41% | viability [4] 96.4% | viability [5] 94.3% | inhibition [6] 1.26% | RAM network inhibition [7] 3.59%

CC(C)N(Cc1nc(-c2ccc(Cl)cc2)no1)C(=O)CCC1CCCC1
inactive: growth inhibition [1] -13.1% | growth inhibition [2] -14.6% | viability increase [3] -0.03% | viability [4] 70.3% | viability [5] 74.4% | inhibition [6] 0.865% | RAM network inhibition [7] 8.34%

Cn1c(NC(=O)c2cccc(C(F)(F)F)c2)cc(=O)n(C)c1=O
inactive: growth inhibition [1] -16% | growth inhibition [2] -5.14% | viability increase [3] -2.74% | viability [4] 98.8% | viability [5] 94.5% | inhibition [6] 0.925% | RAM network inhibition [7] 1.89%

COc1ccc(-c2ccc(=O)n(CC(=O)N3CCN(c4ccccc4OC)CC3)n2)cc1
inactive: growth inhibition [1] -4.48% | growth inhibition [2] 12% | viability increase [3] 2.33% | viability [4] 89.7% | viability [5] 92.9% | inhibition [6] 1.15% | RAM network inhibition [7] 7.61%

CC(C)(C)c1ccc(-c2cc(N)n[nH]2)cc1
inactive: growth inhibition [1] 2.28% | growth inhibition [2] 13.2% | viability increase [3] -2.81% | viability [4] 95.5% | viability [5] 90.1% | inhibition [6] 2.32% | RAM network inhibition [7] 2.2%

COc1ccc(-n2c(Cc3cc(=O)[nH]c(=O)[nH]3)nnc2SCC(=O)NC2CCCC2)cc1
inactive: growth inhibition [1] -0.575% | growth inhibition [2] 2.41% | viability increase [3] 1.47% | viability [4] 104% | viability [5] 107% | inhibition [6] 0.535% | RAM network inhibition [7] 3.15%

Cc1nc(Cc2nnc(SCc3nc(N)nc(Nc4ccccc4C)n3)o2)cs1
inactive: growth inhibition [1] -3.24% | growth inhibition [2] 20.5% | viability increase [3] -1.28% | viability [4] 98.7% | viability [5] 97.5% | inhibition [6] 0.85% | RAM network inhibition [7] 5.96%

O=C(NCC1COc2ccccc2O1)C1CCC(CNc2c(N3CCCCC3)c(=O)c2=O)CC1 (stereo not drawn)
inactive: growth inhibition [1] -8.76% | growth inhibition [2] -9.54% | viability increase [3] 0.01% | viability [4] 88.6% | viability [5] 86.4% | inhibition [6] 2.89% | RAM network inhibition [7] 4.02%
